In the EternaBench riboswitch data:

What was measured:
MS2 coat protein [1] = test: apparent Kd, MS2 coat protein; higher = weaker binding; RNA-MaP array; tryptophan 2.4 mM where present
How it was run: (§1)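 Designs were transcribed by stalled E. coli RNA polymerase on Illumina sequencing-chip clusters. They were titrated with SNAP-549-labelled MS2 coat protein from 0.7 or 1.5 nM, doubling to 3 µM, in 100 mM Tris-HCl pH 7.5, 80 mM KCl, 4 mM MgCl2, BSA, DTT, yeast tRNA and Tween-20, without and then with constant ligand. The apparent Kd is the median of filtered per-cluster fits after normalisation of green signal to red-channel RNA signal and control-cluster median Fmax.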

MS2 coat protein [2] = test: apparent Kd, MS2 coat protein; higher = weaker binding; RNA-MaP array; theophylline 2 mM where present
How it was run: as §1

[3] = designed as: ON switch for tryptophan, no ligand
[4] = ligand present: tryptophan, designed as: ON switch for tryptophan
[5] = designed as: ON switch for theophylline, no ligand
[6] = ligand present: theophylline, designed as: ON switch for theophylline
[7] = designed as: OFF switch for theophylline, no ligand
[8] = ligand present: theophylline, designed as: OFF switch for theophylline

Sequence | apparent Kd (MS2 coat protein [2]; [5]) [nM] | apparent Kd (MS2 coat protein [2]; [6]) [nM] | apparent Kd (MS2 coat protein [2]; [7]) [nM] | apparent Kd (MS2 coat protein [2]; [8]) [nM] | also measured
UAAUGCAGGUCGGCCGCCACUACAAACAUGAGGAUCACCCAUGUAGUUACUGGGUGAAGUGGCAGUAGGACCGGGACCUGCAUAA |  |  |  |  | apparent Kd (MS2 coat protein [1]; [3]): 289 nM; apparent Kd (MS2 coat protein [1]; [4]): 342 nM
UACUUGCUGACGGCCGCCACUAGAACAUGAGGAUCACCCAUGUACCUGGUCCUUCAUGGGUGGACUAGGACCGGGUCAGCAAGAU |  |  |  |  | apparent Kd (MS2 coat protein [1]; designed as: OFF switch for tryptophan, no ligand): 339 nM; apparent Kd (MS2 coat protein [1]; ligand present: tryptophan, designed as: OFF switch for tryptophan): 549 nM
AUUCAUGGAAACAUGACAUACAUAACCGGUCGAGGACCGGUACGGCCGCCACUCGUUUGGAGGCACAUGAGGAUCACCCAUGUUA |  |  |  |  | apparent Kd (MS2 coat protein [1]; [3]): 23.7 nM; apparent Kd (MS2 coat protein [1]; [4]): 24.5 nM
GGCACAUAGUCGGCCGCCACUACUAACACCUCAGACAACAUGAGGAUCACCCAUGUUCCAGAGUGUAGGACCGGGACUAUGUGCC |  |  |  |  | apparent Kd (MS2 coat protein [1]; [3]): 11.6 nM; apparent Kd (MS2 coat protein [1]; [4]): 10.5 nM
AACACAUGAGGAUCACCCAUGUUCUCGUGUCGAGGACCGGUACGGCCGCCACUCGGUUCUCGCGAGGAUGGUCAAAGACUAUCCA |  |  |  |  | apparent Kd (MS2 coat protein [1]; [3]): 47.7 nM; apparent Kd (MS2 coat protein [1]; [4]): 42 nM
UAACAUGAGGAUCACCCAUGUUUGAAGGAACGAGGACCGGUACGGCCGCCACUCGACGAGUGGAUGAGAAGUGGGAUAGUGUGCU |  |  |  |  | apparent Kd (MS2 coat protein [1]; [3]): 13.2 nM; apparent Kd (MS2 coat protein [1]; [4]): 13.8 nM
ACGUUGUAGUCGGCCGCCACUGUUUUCAUGUUCAACAUGAGGAUCACCCAUGUACCUUUUUUUAUCAGGACCGGGACGUAUUCGA |  |  |  |  | apparent Kd (MS2 coat protein [1]; [3]): 93.2 nM; apparent Kd (MS2 coat protein [1]; [4]): 40.7 nM
GUCGGUACGUCGGCAAAGCCGAUGUGCCAGCGAGGACCGGUACGGCCGCCACUCGUACAUGAGGAUCACCCAUGUCCGGUCCGGC |  |  |  |  | apparent Kd (MS2 coat protein [1]; [3]): 69.2 nM; apparent Kd (MS2 coat protein [1]; [4]): 70.7 nM
AUCGUACCUGAAGAUACCAGCAUGUGAUCAUAACAUGAGGAUCACCCAUGUAAUCAGUGAUGCCCUUGGCAGCUUGAUCGGUACA | 40.8 | 19.2 |  |  | 
ACGAACGAUAGUGAUACCAGACGUACAUGAGGAUCACCCAUGUUUUGGGUAAGGUUAAUAGUCCCUUGGCAGCACUUUAAGUUCG |  |  | 58.7 | 398 | 
CCUGCGUUUCUUUUCUUUCGCAGGAAUGAUACCAGUAGGGAAACCUACCCUUGGCAGCAUGGGUAACAUGAGGAUCACCCAUGUU | 473 | 82.2 |  |  | 
UCACGACGCAUGGAUACCAGCGACAUGAGGAUCACCCAUGUAUGAGGAUCAGCCAUGUUAUGCCCUUGGCAGCCACGAAGGUCAU |  |  | 14.1 | 64.1 | 
AAUUUGUCGGGUGAUACCAGCCUCGGCGCGUCUCGCGCUGAACAUGAGGAUCACCCAUGUGGCCCUUGGCAGCACAUGACAAAUC | 670 | 38.2 |  |  | 
UGCUGACAAGGACAUGGAUGAUCAGCUGAUACCAGCCUGGAAACAGGCCCUUGGCAGCAGCACAUGAGGAUCACCCAUGUAAUAA |  |  | 33.7 | 66.3 | 
GCCAGACAUGAGGAUCACCCAUGUAGCGAUACCAGCUCUGUUGUGAGCCCUUGGCAGCGCACUGGCAUCGCGGGUGAUCCUGCAU | 43.4 | 164 |  |  | 
UUAUUUAUAUUAGAUACCAGUUUAAUGGCCGCAAAUCCUGACAUGAGGAUCACCCAUGUAAGCCCUUGGCAGCUGGUAUGGGUUU |  |  | 19.3 | 20.7 | 
UCGUGUGUUUCGGAUACCAGUGAAAUCGAUACAUGAGGAUCACCCAUGUGAGAGGAUGUACACCCUUGGCAGCUGGCUGUUGCGG | 42.4 | 42.6 |  |  | 
UUUUAACAUGAGGAUCACCCAUGUAAUGAUACCAGAGACGAAAGUCUCCCUUGGCAGCAUAUAUCAUUACUCAUAGGAAACUAUG | 17.5 | 16 |  |  | 
UGUAACAUGAGGAUCACCCAUGUAAGUGAUACCAGAUAAGUAGUAGUCCCUUGGCAGCAUAUUGGGAAAGUGUAUAGUGUAUAUG | 53.3 | 61.7 |  |  | 
GGUGGUGGGACGGAUACCAGCCACCGCGGCAACGCAACAUGAGGAUCACCCAUGUUGGGUGGCCCUUGGCAGCUGUCCUGCGGCG | 13.9 | 13.1 |  |  | 
UAUACAUGGGAUACCAUGGAUCCGAGUGAUACCAGCUAUCCGAAUAGCCCUUGGCAGCACAGUACAUGAGGAUCACCCAUGUAUA | 27.5 | 33 |  |  | 
AGCGACAUGCAUGAUACCAGCUACAUGAGGAUCACCCAUGUACGUCAGUAAUGACUGUGUAGCCCUUGGCAGCAUAGAGCAUGUC |  |  | 18.3 | 48.6 | 
CCUGCUACGGGAAACCGUAGCAGGAAUGAUACCAGUAGGAAAGACUACCCUUGGCAGCAUGGGAAACAUGAGGAUCACCCAUGUU | 56.3 | 56.6 |  |  | 
ACGAACGAUAGUGAUACCAGACGUACAUGAGGAUCACCCAUGUUAUACACAUGGUUUAUUGUCCCUUGGCAGCACGAUAAGUUCG |  |  | 225 | 287 | 
GUUAUGGACCUGGAUACCAGCUGGUACAAGGGCGGUCUACAUGAGGAUCACCCAUGUGUCAGCCCUUGGCAGCCAGCAACCCACU |  |  | 9.88 | 11.4 | 
UAUAUAUAAAUUGAUACCAGCGAGAAAACAUGAGGAUCACCCAUGUUCGCCCAUGUUAAGCGCCCUUGGCAGCAAUAUUAUUAUU |  |  | 24.5 | 73 | 
